# Results as given in ChEMBL document CHEMBL3286393 (J Med Chem, 2014).
# Legend:
# [1] = target: T1, Prostaglandin G/H synthase 1 (Ovis aries) (UniProt P05979); assay: Inhibition of purified ovine COX-1 assessed as residual activity by measuring formation of 12-HHT from arachidonic acid preincubated at 10 uM for 5 mins before substrate addition measured after 5 mins by HPLC analysis relative to control; values are per cent of control
# T1 sequence (whole entry): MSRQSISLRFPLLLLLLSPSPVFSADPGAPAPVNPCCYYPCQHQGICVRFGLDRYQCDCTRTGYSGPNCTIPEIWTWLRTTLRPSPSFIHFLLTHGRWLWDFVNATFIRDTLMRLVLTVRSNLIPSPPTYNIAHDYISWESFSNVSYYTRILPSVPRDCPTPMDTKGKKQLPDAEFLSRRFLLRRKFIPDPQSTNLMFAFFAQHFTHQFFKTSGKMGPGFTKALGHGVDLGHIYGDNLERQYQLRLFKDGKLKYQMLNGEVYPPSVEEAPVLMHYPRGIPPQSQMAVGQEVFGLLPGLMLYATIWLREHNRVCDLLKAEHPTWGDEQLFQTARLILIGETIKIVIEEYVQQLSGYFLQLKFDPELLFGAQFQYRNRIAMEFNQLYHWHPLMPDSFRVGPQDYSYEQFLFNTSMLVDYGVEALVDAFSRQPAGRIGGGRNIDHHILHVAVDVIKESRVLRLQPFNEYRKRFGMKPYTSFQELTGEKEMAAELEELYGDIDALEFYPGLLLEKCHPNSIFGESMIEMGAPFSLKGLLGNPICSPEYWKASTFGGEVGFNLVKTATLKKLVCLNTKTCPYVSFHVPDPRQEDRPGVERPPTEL
# [2] = target: T2, Polyunsaturated fatty acid 5-lipoxygenase (Homo sapiens) (UniProt P09917); assay: Inhibition of 5-LO in human neutrophils using arachidonic acid as substrate assessed as residual activity preincubated at 10 uM for 15 mins measured after 10 mins by HPLC analysis relative to control
# T2 sequence (whole entry): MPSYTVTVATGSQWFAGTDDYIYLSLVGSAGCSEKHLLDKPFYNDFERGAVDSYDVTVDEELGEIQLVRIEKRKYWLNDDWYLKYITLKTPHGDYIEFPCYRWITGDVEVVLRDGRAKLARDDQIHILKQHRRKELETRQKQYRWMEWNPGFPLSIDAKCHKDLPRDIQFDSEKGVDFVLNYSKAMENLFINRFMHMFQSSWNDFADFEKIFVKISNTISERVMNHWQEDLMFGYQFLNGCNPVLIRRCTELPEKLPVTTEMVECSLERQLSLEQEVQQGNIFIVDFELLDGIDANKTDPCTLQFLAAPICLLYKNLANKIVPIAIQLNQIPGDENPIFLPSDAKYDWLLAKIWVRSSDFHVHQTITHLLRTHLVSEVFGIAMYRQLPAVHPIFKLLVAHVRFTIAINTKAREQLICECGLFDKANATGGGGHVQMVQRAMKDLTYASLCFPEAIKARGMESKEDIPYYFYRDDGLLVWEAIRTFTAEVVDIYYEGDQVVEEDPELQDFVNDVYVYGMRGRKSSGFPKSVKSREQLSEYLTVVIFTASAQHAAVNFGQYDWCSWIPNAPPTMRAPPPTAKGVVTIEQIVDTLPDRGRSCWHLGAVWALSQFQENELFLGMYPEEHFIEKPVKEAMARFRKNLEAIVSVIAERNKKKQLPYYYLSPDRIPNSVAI
# Procedure, shortened: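 Fresh human neutrophils, 1 × 10⁷/mL in PBS pH 7.4 with 1 mM CaCl2 and 1 mg/mL glucose, preincubated 15 min at 37 °C. Stimulated with 2.5 μM A23187 plus 20 μM arachidonic acid for 10 min at 37 °C; methanol stop. LTB4, its all-trans isomers and 5-H(P)ETE by HPLC.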
# Mus musculus = assay: Antiinflammatory activity in zymosan-induced peritonitis CD1 mouse model assessed as suppression of neutrophil infiltration at 10 mg/kg, ip administered 30 mins before challenge measured 4 hrs post zymosan challenge relative to control; format: functional; settings: route intraperitoneal
# Procedure, shortened: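 Zymosan peritonitis in male CD-1 mice (n = 5−11): ip dose in 2% DMSO/saline 30 min before ip zymosan. Peritoneal lavage with 3 mL cold PBS at 4 h. Exudate cells counted by light microscopy in a Burker chamber after trypan blue staining; % inhibition vs vehicle.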
# [3] = target: T3, Prostaglandin G/H synthase 2 (Homo sapiens, UniProt P35354); assay: Inhibition of COX2-mediated PGF2alpha formation in LPS-stimulated human monocytes preincubated for 15 mins before arachidonic acid substrate addition measured after 30 mins by UPLC-MS/MS analysis; format: cell-based
# T3 sequence (P35354 whole entry): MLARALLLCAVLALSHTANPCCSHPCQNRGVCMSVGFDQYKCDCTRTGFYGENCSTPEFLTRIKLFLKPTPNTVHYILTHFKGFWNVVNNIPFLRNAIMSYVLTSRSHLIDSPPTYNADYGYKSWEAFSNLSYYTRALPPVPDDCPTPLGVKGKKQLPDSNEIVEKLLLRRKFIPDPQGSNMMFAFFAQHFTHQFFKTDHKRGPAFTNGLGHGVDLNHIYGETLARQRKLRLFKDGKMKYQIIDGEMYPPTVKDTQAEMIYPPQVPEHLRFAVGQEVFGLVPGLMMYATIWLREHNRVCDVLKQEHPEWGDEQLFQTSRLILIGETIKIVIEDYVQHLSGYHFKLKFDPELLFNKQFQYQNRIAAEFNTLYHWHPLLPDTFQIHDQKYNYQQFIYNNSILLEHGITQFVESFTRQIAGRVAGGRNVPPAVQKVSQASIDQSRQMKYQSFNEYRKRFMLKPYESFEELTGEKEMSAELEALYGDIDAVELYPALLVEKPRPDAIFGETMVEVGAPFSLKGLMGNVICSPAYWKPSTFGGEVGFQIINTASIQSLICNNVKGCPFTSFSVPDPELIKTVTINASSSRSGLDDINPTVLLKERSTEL
residual activity [1] [%],Activity [2] [%],IC50 [3] [µM],Compound,inhibition in vivo at 10 mg/kg (Mus musculus) [%]
78.7,–,–,COc1cc(/C=C/C(=O)/C=C/c2cc(CC=C(C)C)c(O)c(OC)c2)cc(CC=C(C)C)c1O,–
–,70.1,–,COc1cc(CCC(=O)CC(=O)CCc2ccc(O)c(OC)c2)ccc1O [TETRAHYDROCURCUMIN],–
80.2,74.3,–,COc1cc(/C=C/C(=O)CC(=O)/C=C/c2cc(CC=C(C)C)c(O)c(OC)c2)cc(CC=C(C)C)c1O,–
–,–,> 10,COc1cc(/C=C/c2cc(/C=C/c3cc(CC=C(C)C)c(O)c(OC)c3)[nH]n2)cc(CC=C(C)C)c1O,75
